Bioassay records (PubChem BioAssay)
Only a sample is shown.
HKDC1 act = increases human hexokinase HKDC1 activity; hit rate 0.056% among 340,000; AID 493187; activity change, negative = activation, % at 20 µM; recombinant HKDC1, G6PDH/diaphorase resazurin fluorescence; active compounds read low;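 active = activation of 40% or more at 20 µM, a change of -40% or lower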
Target sequence (Q2TB90 whole entry, looked up): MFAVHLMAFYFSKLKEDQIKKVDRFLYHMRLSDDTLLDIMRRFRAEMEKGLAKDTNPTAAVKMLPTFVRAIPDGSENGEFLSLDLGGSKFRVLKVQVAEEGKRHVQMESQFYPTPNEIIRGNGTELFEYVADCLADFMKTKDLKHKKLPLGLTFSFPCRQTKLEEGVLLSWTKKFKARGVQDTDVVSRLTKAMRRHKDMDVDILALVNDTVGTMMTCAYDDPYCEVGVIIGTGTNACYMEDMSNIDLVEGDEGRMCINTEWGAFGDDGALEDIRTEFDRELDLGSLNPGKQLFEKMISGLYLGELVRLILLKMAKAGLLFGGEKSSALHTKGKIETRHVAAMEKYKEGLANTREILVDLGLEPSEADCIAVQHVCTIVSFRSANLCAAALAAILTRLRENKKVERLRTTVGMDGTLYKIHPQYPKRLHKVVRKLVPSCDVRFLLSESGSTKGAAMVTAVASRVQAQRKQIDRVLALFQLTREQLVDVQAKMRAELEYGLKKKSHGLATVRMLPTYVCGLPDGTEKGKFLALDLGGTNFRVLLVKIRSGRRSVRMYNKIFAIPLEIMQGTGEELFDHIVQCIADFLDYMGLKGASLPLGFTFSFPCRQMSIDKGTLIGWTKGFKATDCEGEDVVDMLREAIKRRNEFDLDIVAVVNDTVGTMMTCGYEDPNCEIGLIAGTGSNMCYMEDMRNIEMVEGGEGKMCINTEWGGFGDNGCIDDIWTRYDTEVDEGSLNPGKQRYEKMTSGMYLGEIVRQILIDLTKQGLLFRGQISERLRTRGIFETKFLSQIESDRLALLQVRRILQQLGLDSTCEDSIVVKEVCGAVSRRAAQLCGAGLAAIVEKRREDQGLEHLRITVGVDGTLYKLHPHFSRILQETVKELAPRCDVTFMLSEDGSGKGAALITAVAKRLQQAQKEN
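system = in-house human HKDC1 enzyme, G6PDH and diaphorase coupling enzymes | amount = HKDC1 5 µg/mL | measured by = resorufin fluorescence from 100 µM resazurin, NADP 1 mM, Ex 525/Em 613 nm | times = enzyme reaction 90 min, room temperature, in dark | doses = single compound dose of 20 µM, 1% DMSO final | medium = Tris/MgCl2 buffer, pH 8.0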
* = called active by the depositor.

SMILES | HKDC1 act
Cc1cccc(N=C2NN=C(c3c(C)[nH]c4ccccc34)CS2)c1 | -41*
CCOc1ccc2nc3cc(N=Nc4ccc(N)nc4N)ccc3c(N)c2c1 | 37
O=Cc1ccc(Sc2nnc(-c3ccccc3)o2)c([N+](=O)[O-])c1 | 43
O=C(O)CSc1cc(NS(=O)(=O)c2cccc([N+](=O)[O-])c2)c2ccccc2c1O | 59
CC(C)(C)c1ccc(-c2csc(NNC3=NCCCCC3)n2)cc1 | -61*
O=C(O)c1cc(N2N=C(C(F)(F)F)/C(=C/C=C/c3ccco3)C2=O)ccc1Cl | 46
CC(=O)Nc1ccc(C2=NNC(=Nc3ccc(S(=O)(=O)N4CCOCC4)cc3)SC2)cc1 | -339*
CCc1c(C)c(C#N)c2nc3ccccc3n2c1NC | -66*
CCCc1nc2oc3c(NCC4CCCO4)ncnc3c2c2c1COC(C)(C)C2 (stereo unspecified) | 35
O=S(=O)(Nc1ccc(O)c2ccccc12)c1ccc(F)cc1 | 43
COC(=O)CCC(=O)OC1(C)C(=O)C2=CN(CC3CC3)C(c3ccc(OC)cc3)=CC2=C(Br)C1=O (stereo unspecified) | 37
O=C(NN1CCOCC1)c1ccc(Cl)c([N+](=O)[O-])c1 | 36
CCOc1ccc(N)c(SSc2cc(OCC)ccc2N)c1 | -42*
Cc1cc(C2=NNC(=Nc3ccc(S(=O)(=O)N4CCOCC4)cc3)SC2)c(C)n1C | -73*
CSc1nc(N(CCO)CCO)c2sc3nc(-c4ccco4)c4c(c3c2n1)CCC4 | 37
CC(=O)n1cc(N(C(=O)CCl)c2ccc(Cl)cc2)c2ccccc21 | 58
COc1ccccc1N(CC(=O)N/N=C/c1c(O)ccc2ccccc12)S(C)(=O)=O | -40*
O=C(O)c1ccc2c(=O)n(-c3ccccc3)c(=S)[nH]c2c1 | 84
Cc1ccc(C2=NN=C(NC(=O)CSc3nncn3C)SC2)cc1 | -144*
O=C(CCl)N1c2ccccc2Sc2c1ccc1ccccc21 | 44
CN(c1ccc(C(=O)N2CCN(Cc3ccccc3)CC2)cc1)S(=O)(=O)c1ccccc1 | -76*
CCOC(=O)c1cc(-c2ccc(/C=C3/C(=O)N(c4ccc(C(=O)O)cc4)N=C3C)o2)ccc1Cl | 43
N=C1/C(=C\c2coc3ccccc3c2=O)C(=O)N=C2SC(c3ccncc3)=NN12 | 45
Cc1ccc(-n2c3nc(=O)[nH]c(=O)c-3cc3cc([N+](=O)[O-])ccc32)cc1 | 49
COc1ccc(-c2csc(Nc3ccc(S(N)(=O)=O)cc3)n2)cc1 | -42*
SMILES | HKDC1 act
S=C(NN=C(c1ccccc1)c1ccccn1)N(Cc1ccccn1)Cc1ccccn1 | -46*
COc1ccc(NC(=O)Cc2c[nH]c3ccccc23)cc1S(=O)(=O)N1CCCCC1 | 49
CC(C)(C)c1c(Cl)c(O)c(-c2ccccc2)c(=O)n1-c1ccccc1 | 36
NS(=O)(=O)c1ccc(N/N=C/c2ccc(O)c(O)c2O)c([N+](=O)[O-])c1 | 36
CC(C)(C=O)C1=CC(=O)c2ccccc2C1=O | 51
Cn1c(-c2ccccc2)c(C(=O)CC#N)c2ccccc21 | -45*
Cc1ccc2cc(CCNC(=O)c3ccc(S(=O)(=O)N4CCCCC4)cc3)c(=O)[nH]c2c1 | 40
C/C(=N\NC(=O)c1c(C)nc2ccccn12)c1ccc(O)cc1O | -45*
CCc1ccc(S(=O)(=O)Nc2ccc(O)c3ccccc23)cc1 | 44
CC(C)c1ccc(S(=O)(=O)/N=C2/C=C(Sc3ncn[nH]3)C(=O)c3ccccc32)cc1 | 64
CCN=C1NN=C(c2ccc(C)cc2)CS1 | -64*
O=S(=O)(c1cccc(COc2ccc(Cl)cc2Cl)c1)N1CCOCC1 | 39
N#CC(C#N)=C1SC(=Nc2ccccc2)C(=Nc2ccccc2)N1c1ccccc1 | -86*
CCc1ccc(S(=O)(=O)Nc2cc(SCC(=O)O)c(O)c3ccccc23)cc1 | 54
CC(=O)NC1C(=O)N(CCN2CCOCC2)c2ccc(F)cc21 (stereo unspecified) | 79
O=C1NC(=S)N/C1=C/c1cc2c(cc1[N+](=O)[O-])OCO2 | -67*
Cc1c(N=C2C=CC(=O)c3ccccc32)c(=O)n(-c2ccccc2)n1C | 42
CN(C)c1ccc(Cc2cc3c(O)ccc(O)c3cc(Cc3ccc(N(C)C)cc3)c2=O)cc1 | 60
CC(=O)c1ccc(NC(=O)c2ccc3nc(-c4ccco4)c(-c4ccco4)nc3c2)cc1 | 41
Cc1onc(-c2ccccc2)c1C(=O)NC(=S)NNC(=O)c1ccccc1O | -45*
O=C1C=C(c2c(O)ccc3ccccc23)c2ccccc2C1=O | 93
O=C1/C(=C\c2ccc(-c3ccccc3[N+](=O)[O-])o2)C(c2ccccc2)=NN1c1ccccc1 | 42
Cc1ccc(S(=O)(=O)/N=C2\C=C(Nc3cccc(C(=O)O)c3)C(=O)c3ccccc32)cc1 | 45
C=CC(=O)N1C/C(=C/c2ccccc2)C(=O)/C(=C\c2ccccc2)C1 | 38
CC(=O)C1=C(c2ccccc2)N(C(C)=O)n2c(C)nnc2S1 | -315*
SMILES | HKDC1 act
O=C(O)CCNc1cc(N2CCN(C(=O)c3ccco3)CC2)c2noc3c2c1C(=O)c1ccccc1-3 | 39
CC(C)c1nc2oc3c(=O)[nH]cnc3c2c2c1COC(C)(C)C2 | 36
CN1CCN(C2=C(Cl)C(=O)c3ccccc3C2=O)CC1 | 44
CCCCC(=O)NC(c1ccc(N(CC)CC)cc1)c1ccc2cccnc2c1O (stereo unspecified) | -46*
O=C(N/N=C/c1ccc(O)cc1O)/C(=C/c1ccccc1)CCO | -40*
CCC(=O)OC1(C)C(=O)C2=COC(c3ccc(OC)cc3)=CC2=C(Br)C1=O (stereo unspecified) | 45
O=C(O)c1cc(O)c2c(c1)[C@@H]([C@H]1c3cc(C(=O)O)cc(O)c3C(=O)c3c(O[C@@H]4O[C@H](CO)[C@@H](O)[C@H](O)[C@H]4O)cccc31)c1cccc(OC3O[C@H](CO)[C@@H](O)[C@H](O)[C@H]3O)c1C2=O (stereo partly specified) | 83
COc1cccc2cc(C(=O)Nc3ccc(F)cc3)c(=Nc3ccc(C(=O)O)cc3)oc12 | 77
Cc1sc(-c2ccccn2)nc1OC(=O)c1ccc(F)cc1F | -50*
COc1cc(/C=C2\SC(=S)N(c3cccnc3)C2=O)ccc1O | 38
CCOC(=O)C1=C(O)c2ccccc2C(=O)/C1=C\c1ccc(CC)cc1 | 59
O=Cc1[nH]c2ccccc2c1N(C(=O)CCl)c1ccccc1 | 35
Cc1ccc(SC2=C(Sc3ccc(C)cc3)C(=O)c3ccccc3C2=O)cc1 | 66
CC(=O)N(C1=C(Cl)C(=O)c2ccccc2C1=O)C1CCCCC1 | 58
O=C(/C=C/c1cccc(Cl)c1)c1ccc([N+](=O)[O-])o1 | 61
COC(=O)c1cc(=O)n(Cc2ccc(OC)cc2)c(=NCc2ccc(OC)cc2)s1 | -43*
O=C(O)c1cc(O)c2c(c1)[C@@H]([C@H]1c3cc(C(=O)O)cc(O)c3C(=O)c3c(O[C@@H]4O[C@H](CO)[C@@H](O)[C@H](O)[C@H]4O)cccc31)c1cccc(O[C@@H]3O[C@H](CO)[C@@H](O)[C@H](O)[C@H]3O)c1C2=O | 80
O=c1oc2cc(Oc3c([N+](=O)[O-])cc(C(F)(F)F)cc3[N+](=O)[O-])ccc2c2c1CCCC2 | 40
O=C(OCC(=O)N1CCN(C(=O)c2ccco2)CC1)c1cc(-c2ccco2)nc2ccccc12 | 37
Cc1nc2c(c(=O)c3ccccc3n2C)c(=O)n1-c1ccccc1 | 51
C=CCn1nc([N+](=O)[O-])nc1Sc1cccc2cccnc12 | -47*
O=C(CSc1nc(-c2ccc(F)cc2)nc2c1Cc1ccccc1O2)Nc1ccc(C(=O)O)cc1 | 44
CC1(OC(=O)CCc2ccccc2)C(=O)C=C2C=C(c3ccc(C#N)cc3)N(Cc3ccccc3)C=C2C1=O (stereo unspecified) | 36
